Data published in ChEMBL document CHEMBL4680108, “Ancistrolikokine E, a 5,8'-Coupled Naphthylisoquinoline Alkaloid, Eliminates the Tolerance of Cancer Cells to Nutrition Starvation by Inhibition of the Akt/mTOR/Autophagy Signaling Pathway” (2018).
Active and inactive are the calls of the source. No cut-off for these calls is given here.

Experiments:
PANC-1 [1] = test: Induction of apoptosis in human PANC-1 cells cultured in nutrient-deprived medium assessed as inhibition of Bcl-xl measured after 6 hrs by Western blot analysis; assay type: functional, cell-based; details: dose 2.5-40 µM
Summary of the method: (§1)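 PANC-1 cells in NDM or DMEM exposed to compound at different concentrations for 6 h, then immunoblotted for Bcl-2, Bcl-xL and caspase-3.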

PANC-1 [2] = test: Induction of apoptosis in human PANC-1 cells cultured in nutrient-deprived medium assessed as inhibition of caspase-3 measured after 6 hrs by Western blot analysis; assay type: functional, cell-based; details: dose 2.5-40 µM; summary of the method: as §1
PANC-1 [3] = test: Induction of apoptosis in human PANC-1 cells cultured in nutrient-deprived medium assessed as induction of active caspase-3 cleavage at 2.5 to 40 uM measured after 6 hrs by Western blot analysis; assay type: functional, cell-based; details: dose 2.5-40 µM; summary of the method: as §1
PANC-1 [4] = test: Inhibition of Akt/mTOR signaling pathway in human PANC-1 cells cultured in nutrient-deprived medium assessed as decrease in phosphorylated Akt level at S473 residue measured after 6 hrs by Western blot analysis; assay type: cell-based; details: dose 2.5-40 µM
Summary of the method: (§2)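 Western blot of PANC-1 cells exposed to compound at different concentrations for 6 h in NDM or DMEM. Probed for total and phosphorylated Akt and mTOR and for GβL. Band levels compared with untreated control cells in NDM.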

PANC-1 [5] = test: Inhibition of Akt/mTOR signaling pathway in human PANC-1 cells cultured in nutrient-deprived medium assessed as decrease in total Akt level measured after 6 hrs by Western blot analysis; assay type: cell-based; details: dose 2.5-40 µM; summary of the method: as §2
PANC-1 [6] = test: Inhibition of Akt/mTOR signaling pathway in human PANC-1 cells cultured in nutrient-deprived medium assessed as decrease in phosphorylated mTOR level at S2448 residue measured after 6 hrs by Western blot analysis; assay type: cell-based; details: dose 2.5-40 µM; summary of the method: as §2
PANC-1 [7] = test: Inhibition of Akt/mTOR signaling pathway in human PANC-1 cells cultured in nutrient-deprived medium assessed as decrease in total mTOR level measured after 6 hrs by Western blot analysis; assay type: cell-based; details: dose 2.5-40 µM; summary of the method: as §2
PANC-1 [8] = test: Inhibition of Akt/mTOR signaling pathway in human PANC-1 cells cultured in nutrient-deprived medium assessed as decrease in GbetaL level measured after 6 hrs by Western blot analysis; assay type: cell-based; details: dose 2.5-40 µM; summary of the method: as §2
PANC-1 [9] = test: Inhibition of Akt/mTOR signaling pathway in human PANC-1 cells cultured in nutrient-deprived medium assessed as decrease in phosphorylated Akt level at S473 residue at 20 uM measured after 6 hrs by Western blot analysis relative to control; assay type: cell-based; summary of the method: as §2
PANC-1 [10] = test: Inhibition of Akt/mTOR signaling pathway in human PANC-1 cells cultured in nutrient-deprived medium assessed as decrease in phosphorylated Akt level at S473 residue at 40 uM measured after 6 hrs by Western blot analysis relative to control; assay type: cell-based; summary of the method: as §2
PANC-1 [11] = test: Inhibition of Akt/mTOR signaling pathway in human PANC-1 cells cultured in nutrient-deprived medium assessed as decrease in total Akt level at 20 uM measured after 6 hrs by Western blot analysis relative to control; assay type: cell-based; summary of the method: as §2
PANC-1 [12] = test: Inhibition of Akt/mTOR signaling pathway in human PANC-1 cells cultured in nutrient-deprived medium assessed as decrease in total Akt level at 40 uM measured after 6 hrs by Western blot analysis relative to control; assay type: cell-based; summary of the method: as §2
PANC-1 [13] = test: Inhibition of Akt/mTOR signaling pathway in human PANC-1 cells cultured in nutrient-deprived medium assessed as decrease in phosphorylated mTOR level at S2448 residue at 40 uM measured after 6 hrs by Western blot analysis relative to control; assay type: cell-based; summary of the method: as §2
PANC-1 [14] = test: Inhibition of Akt/mTOR signaling pathway in human PANC-1 cells cultured in nutrient-deprived medium assessed as decrease in total mTOR level at 40 uM measured after 6 hrs by Western blot analysis relative to control; assay type: cell-based; summary of the method: as §2
PANC-1 [15] = test: Inhibition of autophagy in human PANC-1 cells cultured in nutrient-deprived medium assessed as inhibition of Beclin-1 expression after 6 hrs by Western blot analysis; assay type: functional, cell-based; details: dose 2.5-40 µM
PANC-1 [16] = test: Inhibition of autophagy in human PANC-1 cells cultured in nutrient-deprived medium assessed as inhibition of Atg5 expression after 6 hrs by Western blot analysis; assay type: functional, cell-based; details: dose 2.5-40 µM
PANC-1 [17] = test: Inhibition of autophagy in human PANC-1 cells cultured in nutrient-deprived medium assessed as inhibition of Atg12 expression after 6 hrs by Western blot analysis; assay type: functional, cell-based; details: dose 2.5-40 µM
PANC-1 [18] = test: Inhibition of autophagy in human PANC-1 cells cultured in nutrient-deprived medium assessed as inhibition of LC3-1 expression after 6 hrs by Western blot analysis; assay type: functional, cell-based; details: dose 2.5-40 µM
PANC-1 [19] = test: Inhibition of autophagy in human PANC-1 cells cultured in nutrient-deprived medium assessed as inhibition of LC3-2 expression after 6 hrs by Western blot analysis; assay type: functional, cell-based; details: dose 2.5-40 µM
PANC-1 [20] = test: Inhibition of autophagy in human PANC-1 cells cultured in nutrient-deprived medium assessed as inhibition of LC3-1 expression at 40 uM after 6 hrs in presence of chloroquine by Western blot analysis; assay type: functional, cell-based
PANC-1 [21] = test: Inhibition of autophagy in human PANC-1 cells cultured in nutrient-deprived medium assessed as inhibition of LC3-2 expression at 40 uM after 6 hrs in presence of chloroquine by Western blot analysis; assay type: functional, cell-based
PANC-1 [22] = test: Inhibition of autophagy in human PANC-1 cells cultured in nutrient-deprived medium after 6 hrs by MDC-staining based fluorescence microscopy analysis; assay type: functional, cell-based; details: dose 40.0 µM
Summary of the method: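 PANC-1 cells under nutrient starvation given monodansylcadaverine with or without compound for 6 h. Autolysosome fluorescence viewed in fluorescence and phase-contrast modes.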

PANC-1 [23] = test: Inhibition of autophagy in human PANC-1 cells cultured in nutrient-deprived medium assessed as inhibition of LC3-2 expression at 40 uM after 6 hrs in presence of chloroquine by Western blot analysis relative to control; assay type: functional, cell-based

With `COc1cc(OC)c(-c2ccc(O)c3c(OC)cc(C)cc23)c2c1C(C)=N[C@H](C)C2` the inhibition (PANC-1 [1]) was “Active”, the inhibition (PANC-1 [2]) was “Active” and the Activity (PANC-1 [3]) was “inactive”. The inhibition (PANC-1 [4]) was “Dose-dependent effect”, the inhibition (PANC-1 [5]) was “Dose-dependent effect” and the inhibition (PANC-1 [6]) was “Dose-dependent effect”. For the same molecule, the inhibition (PANC-1 [7]) was “Dose-dependent effect”, the inhibition (PANC-1 [8]) was “Dose-dependent effect” and the inhibition (PANC-1 [9]) was 65%. The inhibition (PANC-1 [10]) was 99%, the inhibition (PANC-1 [11]) was 48% and the inhibition (PANC-1 [12]) was 86%. The inhibition (PANC-1 [13]) was 92%, the inhibition (PANC-1 [14]) was 100% and the inhibition (PANC-1 [15]) was “Dose-dependent effect”. The inhibition (PANC-1 [16]) was “Dose-dependent effect”, the inhibition (PANC-1 [17]) was “Dose-dependent effect” and the inhibition (PANC-1 [18]) was “Dose-dependent effect”. The inhibition (PANC-1 [19]) was “Dose-dependent effect”, the inhibition (PANC-1 [20]) was “Active” and the inhibition (PANC-1 [21]) was “Active”. The inhibition (PANC-1 [22]) was “Active” and the inhibition (PANC-1 [23]) was “Active”.
